# Laboratory results from ChEMBL document CHEMBL1123645, “Phenylephrine derivatives as leukotriene D4 antagonists” (J Med Chem, 1987).
# The source made the active and inactive calls. The calls are words filed in the database; no cut-off is given here.
# How the values were obtained:
# Cavia porcellus [1] = test: Inhibition of LTD4 (leukotriene) induced bronchospasm in the guinea pig when administered perorally at 25 mg/kg; NA means not active; assay type: functional, organism-based; design: dose 25 mg/kg
# In short: (§1)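 Guinea pig bronchoconstriction induced by LTD4 or by ovalbumin. Antagonist was dosed orally to awake animals 120 min before the agonist, which is 95 min before anesthetic. […] Single-dose lines give percent inhibition at the stated oral dose.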
# Cavia porcellus [2] = test: Inhibition of LTD4 (leukotriene) induced bronchospasm in the guinea pig when administered perorally (50 mg/kg)
# Cavia porcellus [3] = test: Inhibition of LTD4 (leukotriene) induced bronchospasm in the guinea pig when administered intraduodenally at 25 mg/kg
# Cavia porcellus [4] = test: Inhibition of Ovalbumin (OA) induced bronchospasm in the guinea pig when administered intraduodenally at 25 mg/kg; assay type: functional; settings: route intraduodenal
# In short: (§2)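 Guinea pig bronchoconstriction induced by LTD4 or by ovalbumin. Antagonist was given intraduodenally 10 min before the agonist. […] Single-dose lines give percent inhibition at the stated id dose.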
# Cavia porcellus [5] = test: Inhibition of Ovalbumin (OA) induced bronchospasm in the guinea pig when administered perorally at 25 mg/kg; assay type: functional; settings: route oral; in short: as §1
# Cavia porcellus [6] = test: Inhibition of LTD4 (leukotriene) induced bronchospasm in the guinea pig when administered intraduodenally (50 mg/kg)
# Cavia porcellus [7] = test: Antagonist activity was determined by the ability to inhibit of LTD4 (leukotriene D4) induced bronchospasm when administered perorally with respect to REV-5901 compound; assay type: functional; settings: po; in short: as §1
# Cavia porcellus [8] = test: Antagonist activity was determined by the ability to inhibit of ovalbumin induced bronchospasm when administered intraduodenally with respect to REV-5901 compound; assay type: functional; settings: intraduodenal; in short: as §2
# Cavia porcellus [9] = test: Antagonist activity was determined by the ability to inhibit of ovalbumin induced bronchospasm when administered perorally with respect to REV-5901 compound; assay type: functional; settings: po; in short: as §1
# Cavia porcellus [10] = test: Relative inhibitory potency against LTD4 (leukotriene D4) induced bronchospasm when administered intraduodenally with respect to REV-5901 compound; assay type: functional
# Cavia porcellus [11] = test: Relative inhibitory potency against LTD4 (leukotriene D4) induced bronchospasm when administered perorally with respect to REV-5901 compound; assay type: functional
# Cavia porcellus [12] = test: Antagonist activity was determined by the ability to inhibit of LTD4 (leukotriene D4) induced bronchospasm when administered intraduodenally with respect to REV-5901 compound; assay type: functional; settings: intraduodenal; in short: as §2
# Cavia porcellus [13] = species on record: Cavia porcellus; test: Antagonist activity towards LTD4-induced contraction of isolated guinea pig; assay type: functional
# In short: (§3)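 Guinea pig tracheal spirals stretched to near-optimal length and equilibrated 1.5 h, washed every 15 min. Indomethacin (5 μM) was present in all tissues. Cumulative LTD4 dose-response curves were recorded isometrically via force transducers. Paired proximal/distal strips from one animal got solvent control or drug. Values are negative log, mean ± SEM, and were compared by Student's t test.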
# Cavia porcellus [14] = species on record: Cavia porcellus; test: relative potency antagonist on LTD4-induced contraction of isolated guinea pig trachea; assay type: functional; in short: as §3
# Cavia porcellus [15] = test: Relative inhibitory potency against ovalbumin induced bronchospasm when administered perorally with respect to LY-171,883 compound
# [16] = target: Cysteinyl leukotriene receptor (Homo sapiens) (UniProt Q9Y271+Q9NS75); test: Inhibition of Ovalbumin (OA) induced bronchospasm in the guinea pig when administered intraduodenally (50 mg/kg); assay type: functional, organism-based; settings: Cavia porcellus; target entry is the homologue from another species; in short: as §2
# Cavia porcellus [17] = test: Inhibition of LTD4 (leukotriene) induced bronchospasm in the guinea pig when administered perorally (50 mg/kg); NA means not active; assay type: functional, organism-based; in short: as §1
# Cavia porcellus [18] = test: Antagonist activity was determined by the ability to inhibit of ovalbumin induced bronchospasm when administered per orally; assay type: functional; settings: po; in short: as §1
# Cavia porcellus [19] = test: Inhibition of Ovalbumin (OA) induced bronchospasm in the guinea pig when administered perorally (50 mg/kg); assay type: functional; in short: as §1
# Cavia porcellus [20] = test: Antagonist activity was determined by the ability to inhibit of ovalbumin induced bronchospasm when administered intraduodenally; assay type: functional; settings: intraduodenal; in short: as §2
# Cavia porcellus [21] = test: Relative inhibitory potency against LTD4 (leukotriene D4) induced bronchospasm when administered intraduodenally; assay type: functional
# Cavia porcellus [22] = test: Relative inhibitory potency against LTD4 (leukotriene D4) induced bronchospasm when administered per orally; assay type: functional
# Cavia porcellus [23] = test: Relative inhibitory potency against ovalbumin induced bronchospasm when administered intraduodenally; assay type: functional
# Cavia porcellus [24] = test: Relative inhibitory potency against ovalbumin induced bronchospasm when administered per orally; assay type: functional
# Cavia porcellus [25] = test: Antagonist activity was determined by the ability to inhibit of LTD4 (leukotriene D4) induced bronchospasm when administered intraduodenally; assay type: functional; settings: intraduodenal; in short: as §2
# Cavia porcellus [26] = test: Antagonist activity was determined by the ability to inhibit of LTD4 (leukotriene D4) induced bronchospasm when administered per orally; assay type: functional; settings: po; in short: as §1
# Cavia porcellus [27] = species on record: Cavia porcellus; test: relative potency antagonist on LTD4-induced contraction of isolated guinea pig; assay type: functional; in short: as §3
# [28] = target: Cyclooxygenase (Rattus norvegicus); test: Ability to inhibit Prostaglandin G/H synthase in rat
# Cavia porcellus [29] = test: Inhibition of LTD4 (leukotriene) induced bronchospasm in the guinea pig when administered perorally (50 mg/kg); remark: listed apart in the source
# Cavia porcellus [30] = test: Antagonist activity was determined by the ability to inhibit of ovalbumin induced bronchospasm when administered intraduodenally with respect to LY-171883 compound; assay type: functional; settings: intraduodenal; in short: as §2
# Cavia porcellus [31] = test: Antagonist activity was determined by the ability to inhibit of ovalbumin induced bronchospasm when administered perorally with respect to LY-171883 compound; assay type: functional; settings: po; in short: as §1
# Cavia porcellus [32] = test: Relative inhibitory potency against LTD4 (leukotriene D4) induced bronchospasm when administered intraduodenally with respect to LY-171883 compound; assay type: functional
# Cavia porcellus [33] = test: Relative inhibitory potency against LTD4 (leukotriene D4) induced bronchospasm when administered perorally with respect to LY-171883 compound; assay type: functional
# Cavia porcellus [34] = test: Relative inhibitory potency against ovalbumin induced bronchospasm when administered intraduodenally with respect to LY-171883 compound; assay type: functional
# Cavia porcellus [35] = test: Relative inhibitory potency against ovalbumin induced bronchospasm when administered perorally with respect to LY-171883 compound; assay type: functional
# Cavia porcellus [36] = test: Antagonist activity was determined by the ability to inhibit of LTD4 (leukotriene D4) induced bronchospasm when administered intraduodenally with respect to LY-171883 compound; assay type: functional; settings: intraduodenal; in short: as §2
# Cavia porcellus [37] = test: Antagonist activity was determined by the ability to inhibit of LTD4 (leukotriene D4) induced bronchospasm when administered perorally with respect to LY-171883 compound; assay type: functional; settings: po; in short: as §1
# Cavia porcellus [38] = test: Inhibition of Ovalbumin (OA) induced bronchospasm in the guinea pig when administered intraduodenally at 25 mg/kg; NA means not active; assay type: functional, organism-based; design: dose 25 mg/kg; in short: as §2
# Sequence of Cysteinyl leukotriene receptor (Homo sapiens) (Q9NS75 whole entry, looked up): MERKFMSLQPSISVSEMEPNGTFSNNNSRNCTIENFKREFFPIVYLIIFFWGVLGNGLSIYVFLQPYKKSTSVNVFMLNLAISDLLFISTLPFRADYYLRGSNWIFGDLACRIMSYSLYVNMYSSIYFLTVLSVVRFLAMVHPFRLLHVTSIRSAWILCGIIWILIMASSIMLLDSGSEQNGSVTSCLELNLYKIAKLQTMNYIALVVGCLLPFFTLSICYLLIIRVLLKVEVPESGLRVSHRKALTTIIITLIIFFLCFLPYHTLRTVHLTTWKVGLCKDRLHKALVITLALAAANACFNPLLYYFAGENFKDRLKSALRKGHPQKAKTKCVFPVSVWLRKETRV
# Sequence of Cysteinyl leukotriene receptor (Homo sapiens) (Q9Y271 whole entry, looked up): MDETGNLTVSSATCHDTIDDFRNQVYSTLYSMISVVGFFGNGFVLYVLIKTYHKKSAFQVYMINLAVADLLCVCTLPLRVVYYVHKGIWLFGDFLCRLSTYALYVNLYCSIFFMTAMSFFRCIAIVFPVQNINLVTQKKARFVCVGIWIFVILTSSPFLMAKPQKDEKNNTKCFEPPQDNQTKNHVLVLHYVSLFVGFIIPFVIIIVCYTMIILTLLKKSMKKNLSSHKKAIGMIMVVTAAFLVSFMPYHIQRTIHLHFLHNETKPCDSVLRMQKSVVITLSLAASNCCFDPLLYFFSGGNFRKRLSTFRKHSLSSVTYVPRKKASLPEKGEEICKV
structure (smiles),measurement,setting,value
c1cncc(C2=NCC(c3cccc(OCc4ccc5ccccc5n4)c3)O2)c1 (stereo not drawn),inhibition,Cavia porcellus [1],inactive
same,inhibition,Cavia porcellus [2],inactive
same,inhibition,Cavia porcellus [3],86%
O=S(=O)(NCC(O)c1cccc(OCc2ccc3ccccc3n2)c1)C(F)(F)F (stereo not drawn),inhibition in vivo at 25 mg/kg,Cavia porcellus [4],29%
same,inhibition in vivo at 25 mg/kg,Cavia porcellus [5],-53%
same,inhibition,Cavia porcellus [3],83%
CN1CC(c2cccc(OCc3nc4ccccc4n3C)c2)OC1=O (stereo not drawn),inhibition in vivo at 25 mg/kg,Cavia porcellus [4],68%
same,inhibition,Cavia porcellus [6],65%
CCCCCC(O)c1cccc(OCc2ccc3ccccc3n2)c1 (stereo not drawn) [REV-5901],ED50,Cavia porcellus [7],52 mg/kg
same,ED50,Cavia porcellus [8],47 mg/kg
same,ED50,Cavia porcellus [9],87 mg/kg
same,Potency,Cavia porcellus [10],8.5
same,Potency,Cavia porcellus [11],1.6
same,ED50,Cavia porcellus [12],51 mg/kg
same,pkb,Cavia porcellus [13],5.64
same,Potency,Cavia porcellus [14],8
same,Potency,Cavia porcellus [15],2.3
O=C(NCC(O)c1cccc(OCc2ccc3ccccc3n2)c1)c1ccccn1 (stereo not drawn),inhibition,Cavia porcellus [3],20%
CCOC(=O)N(C)C[C@H](O)c1cccc(OCc2ccc3ccccc3n2)c1,inhibition,[16],20%
same,inhibition,Cavia porcellus [6],71%
CCOC(=O)CC1=NCC(c2cccc(OCc3ccc4ccccc4n3)c2)O1 (stereo not drawn),inhibition,Cavia porcellus [3],77%
CCN(CC)C(=O)N(C)CC(=O)c1cccc(OCc2ccc3ccccc3n2)c1,inhibition,Cavia porcellus [6],26%
O=C(NCC(O)c1cccc(OCc2ccc3ccccc3n2)c1)c1ccccc1 (stereo not drawn),inhibition,Cavia porcellus [3],18%
CCNC(=O)O[C@@H](CN(C)C(=O)N(CC)CC)c1cccc(OCc2ccc3ccccc3n2)c1,inhibition,[16],80%
same,inhibition,Cavia porcellus [17],inactive
same,inhibition,Cavia porcellus [6],54%
CN1C[C@@H](c2cccc(OCc3ccc4ccccc4n3)c2)OC1=O,inhibition,[16],56%
same,ED50,Cavia porcellus [18],95 mg/kg
same,Inhibition,Cavia porcellus [19],56%
same,ED50,Cavia porcellus [20],42 mg/kg
same,Potency,Cavia porcellus [21],2
same,Potency,Cavia porcellus [22],1.1
same,Potency,Cavia porcellus [23],2.2
same,Potency,Cavia porcellus [24],2.5
same,ED50,Cavia porcellus [25],12 mg/kg
same,ED50,Cavia porcellus [26],36 mg/kg
same,Potency,Cavia porcellus [27],3
same,pkb,Cavia porcellus [13],6.09
same,IC50,[28],> 100 µM
same,inhibition,Cavia porcellus [29],56%
same,inhibition,Cavia porcellus [6],91%
NCC(O)c1cccc(OCc2ccc3ccccc3n2)c1 (stereo not drawn),inhibition,Cavia porcellus [6],23%
CCCc1c(OCCCCc2nnn[nH]2)ccc(C(C)=O)c1O [TOMELUKAST],ED50,Cavia porcellus [30],19 mg/kg
same,ED50,Cavia porcellus [31],38 mg/kg
same,Potency,Cavia porcellus [32],1
same,Potency,Cavia porcellus [33],1
same,Potency,Cavia porcellus [34],1
same,Potency,Cavia porcellus [35],1
same,ED50,Cavia porcellus [36],6 mg/kg
same,ED50,Cavia porcellus [37],32 mg/kg
same,pkb,Cavia porcellus [13],6.55
same,Potency,Cavia porcellus [14],1
O=C1OC(c2cccc(OCc3ccc4ccccc4n3)c2)CN1Cc1ccc2ccccc2n1 (stereo not drawn),inhibition,[16],50%
same,inhibition,Cavia porcellus [6],31%
O=C(NCC(O)c1cccc(OCc2ccc3ccccc3n2)c1)c1cccs1 (stereo not drawn),inhibition,Cavia porcellus [1],inactive
same,inhibition,Cavia porcellus [3],82%
O=C1NCC(c2cccc(OCc3ccc4ccccc4n3)c2)O1 (stereo not drawn),inhibition,Cavia porcellus [3],66%
CCC(=O)N(C)C[C@H](O)c1cccc(OCc2nc3ccccc3n2C)c1,inhibition,[16],66%
same,inhibition,Cavia porcellus [29],13%
same,inhibition,Cavia porcellus [6],51%
CCOC(=O)CC(=O)NCC(O)c1cccc(OCc2ccc3ccccc3n2)c1 (stereo not drawn),inhibition,Cavia porcellus [3],25%
CN1C[C@H](c2cccc(OCc3ccc4ccccc4n3)c2)OC1=O,inhibition,Cavia porcellus [38],inactive
same,inhibition,Cavia porcellus [6],99%
